Activity calls are given as the source filed them. No cut-off for these calls is given here.
Columns and labels:
[1] = system: SK-BR-3; assay: In vitro inhibition of p185 erbB-2 oncoprotein in human breast cancer SK-BR-3 cells; format: functional, cell-based
Method in brief: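 Cellular assay with read-out as depletion of p185 erbB-2 protein after drug treatment of the cells. This depletion tracks inhibition of p185 autophosphorylation.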

[2] = system: Mus musculus; assay: In vivo inhibition of p185 phosphotyrosine in nu/nu nude mice bearing Fisher rat embryo cells transfected with human erbB-2 (inactive); format: functional, organism-based
[3] = system: Mus musculus; assay: In vivo inhibition of p185 phosphotyrosine in nu/nu nude mice bearing Fisher rat embryo cells transfected with human erbB-2; format: functional; parameters: concentration or dose not given beside the values

Row | Compound | IC50 [1] | inhibition [2] | Inhibition [3]
1 | CO[C@H]1/C=C\C=C(/C)C(=O)NC2=CC(=O)C(NC(C)C)=C(C[C@@H](C)C[C@H](OC)[C@H](O)[C@@H](C)/C=C(\C)[C@@H]1OC(N)=O)C2=O | – | – | 87%
2 | CO[C@H]1/C=C\C=C(/C)C(=O)N(CC(=O)c2ccc3ccccc3c2)C2=CC(=O)C(N)=C(C[C@@H](C)C[C@H](OC)[C@H](O)[C@@H](C)/C=C(\C)[C@@H]1OC(N)=O)C2=O | 200 nM | inactive | –
3 | CO[C@H]1/C=C\C=C(/C)C(=O)N(CC(=O)c2ccccc2)C2=CC(=O)C(N)=C(C[C@@H](C)C[C@H](OC)[C@H](O)[C@@H](C)/C=C(\C)[C@@H]1OC(N)=O)C2=O | 300 nM | – | –
4 | CO[C@H]1/C=C\C=C(/C)C(=O)N(CC(C)=O)C2=CC(=O)C(N)=C(C[C@@H](C)C[C@H](OC)[C@H](O)[C@@H](C)/C=C(\C)[C@@H]1OC(N)=O)C2=O | 830 nM | – | –
5 | CO[C@H]1/C=C\C=C(/C)C(=O)N(Cc2ccccn2)C2=CC(=O)C(N)=C(C[C@@H](C)C[C@H](OC)[C@H](O)[C@@H](C)/C=C(\C)[C@@H]1OC(N)=O)C2=O | > 3100 nM | – | –
6 | COc1ccccc1C(=O)CN1C(=O)/C(C)=C/CC[C@H](OC)[C@@H](OC(N)=O)/C(C)=C/[C@H](C)[C@@H](O)[C@@H](OC)C[C@H](C)CC2=C(N)C(=O)C=C1C2=O | 200 nM | – | –
7 | CO[C@H]1/C=C\C=C(/C)C(=O)NC2=CC(=O)C(N3CCC3)=C(C[C@@H](C)C[C@H](OC)[C@H](O)[C@@H](C)/C=C(\C)[C@@H]1O)C2=O | 1290 nM | – | –
8 | CO[C@H]1/C=C\C=C(/C)C(=O)N(CC(=O)c2ccc(N=[N+]=[N-])cc2)C2=CC(=O)C(N3CCC3)=C(C[C@@H](C)C[C@H](OC)[C@H](O)[C@@H](C)/C=C(\C)[C@@H]1OC(N)=O)C2=O | 1900 nM | – | –
9 | COc1ccc(C(=O)CN2C(=O)/C(C)=C/C=C\[C@H](OC)[C@@H](OC(N)=O)/C(C)=C/[C@H](C)[C@@H](O)[C@@H](OC)C[C@H](C)CC3=C(N)C(=O)C=C2C3=O)cc1 | 1200 nM | – | –
10 | COC1=C2C[C@@H](C)C[C@H](OC)[C@H](O)[C@@H](C)/C=C(\C)[C@H](OC(N)=O)[C@@H](OC)/C=C\C=C(/C)C(=O)NC(=CC1=O)C2=O | – | inactive | –
11 | CO[C@H]1/C=C\C=C(/C)C(=O)NC2=CC(=O)C(N)=C(C[C@@H](C)C[C@H](OC)[C@H](O)[C@@H](C)/C=C(\C)[C@@H]1O)C2=O | > 3900 nM | – | –
12 | CO[C@H]1/C=C\C=C(/C)C(=O)N(CC(=O)c2ccc(Cl)c(Cl)c2)C2=CC(=O)C(N)=C(C[C@@H](C)C[C@H](OC)[C@H](O)[C@@H](C)/C=C(\C)[C@@H]1OC(N)=O)C2=O | 80 nM | inactive | –
13 | CO[C@H]1/C=C\C=C(/C)C(=O)NC2=CC(=O)C(N3CCC3)=C(C[C@@H](C)C[C@H](OC)[C@H](O)[C@@H](C)/C=C(\C)[C@@H]1OC(N)=O)C2=O | – | – | 61%
14 | CO[C@H]1/C=C\C=C(/C)C(=O)N(CC(=O)c2ccc(N=[N+]=[N-])cc2)C2=CC(=O)C(N)=C(C[C@@H](C)C[C@H](OC)[C@H](O)[C@@H](C)/C=C(\C)[C@@H]1OC(N)=O)C2=O | 230 nM | – | –
15 | CO[C@H]1/C=C\C=C(/C)C(=O)N(CC(=O)c2ccc(N=[N+]=[N-])c(I)c2)C2=CC(=O)C(N)=C(C[C@@H](C)C[C@H](OC)[C@H](O)[C@@H](C)/C=C(\C)[C@@H]1OC(N)=O)C2=O | 140 nM | – | –
16 | CO[C@H]1/C=C\C=C(/C)C(=O)N(CC(=O)c2cccc3ccccc23)C2=CC(=O)C(N)=C(C[C@@H](C)C[C@H](OC)[C@H](O)[C@@H](C)/C=C(\C)[C@@H]1OC(N)=O)C2=O | 70 nM | inactive | –
17 | COc1ccccc1C(=O)CN1C(=O)/C(C)=C/C=C\[C@H](OC)[C@@H](OC(N)=O)/C(C)=C/[C@H](C)[C@@H](O)[C@@H](OC)C[C@H](C)CC2=C(N)C(=O)C=C1C2=O | 600 nM | – | 50%
18 | CO[C@H]1C[C@H](C)CC2=C(N3CCC3)C(=O)C=C(NC(=O)/C(C)=C/CC[C@H](OC)[C@@H](OC(N)=O)/C(C)=C/[C@H](C)[C@@H]1F)C2=O | 40 nM | inactive | –
19 | C=CCNC1=C2C[C@@H](C)C[C@H](OC)[C@H](O)[C@@H](C)/C=C(\C)[C@H](OC(N)=O)[C@@H](OC)/C=C\C=C(/C)C(=O)NC(=CC1=O)C2=O [TANESPIMYCIN] | – | – | 56%
20 | CO[C@H]1/C=C\C=C(/C)C(=O)NC2=CC(=O)C(NC3CCC3)=C(C[C@@H](C)C[C@H](OC)[C@H](O)[C@@H](C)/C=C(\C)C1=O)C2=O | > 3700 nM | – | –
21 | CNC1=C2C[C@@H](C)C[C@H](OC)[C@H](O)[C@@H](C)/C=C(\C)[C@H](OC(N)=O)[C@@H](OC)/C=C\C=C(/C)C(=O)NC(=CC1=O)C2=O | – | – | 18%
22 | CO[C@H]1/C=C\C=C(/C)C(=O)N(CC(=O)c2ccc([N+](=O)[O-])cc2)C2=CC(=O)C(N)=C(C[C@@H](C)C[C@H](OC)[C@H](O)[C@@H](C)/C=C(\C)[C@@H]1OC(N)=O)C2=O | 90 nM | – | –
23 | CO[C@H]1C[C@H](C)CC2=C(N)C(=O)C=C(NC(=O)/C(C)=C/CC[C@H](OC)[C@@H](OC(N)=O)/C(C)=C/[C@H](C)[C@H]1O)C2=O | 37 nM | – | 45%
24 | COC(=O)/C(C)=C\C=C\[C@H](OC)[C@@H](OC(N)=O)/C(C)=C/[C@H](C)[C@@H](O)[C@H](C[C@H](C)CC1=C(N2CCC2)C(O)=CC(=N)C1=O)OC | > 3200 nM | – | –

The next lines start with results.

Row | IC50 [1] | Compound | inhibition [2] | Inhibition [3]
25 | > 3300 nM | C=CCNC1=C2C[C@@H](C)C[C@H](OC)[C@H](O)[C@@H](C)/C=C(\C)[C@H](OC(=O)NCC)[C@@H](OC)/C=C\C=C(/C)C(=O)NC(=CC1=O)C2=O | – | –
26 | 500 nM | CO[C@H]1/C=C\C=C(/C)C(=O)NC2=CC(=O)C(NC3CC3)=C(C[C@@H](C)C[C@H](OC)[C@@H](F)[C@@H](C)/C=C(\C)[C@@H]1OC(N)=O)C2=O | – | –
27 | 270 nM | CO[C@H]1C[C@H](C)CC2=C(NC(C)C)C(=O)C=C(NC(=O)/C(C)=C/C=C\[C@H](OC)[C@@H](OC(N)=O)/C(C)=C/[C@H](C)/C1=N/O)C2=O | – | –
28 | 1200 nM | C=CCNC1=C2C[C@@H](C)C[C@H](OC)[C@@H](F)[C@@H](C)/C=C(\C)[C@H](OC(N)=O)[C@@H](OC)CC/C=C(\C)C(=O)NC(=CC1=O)C2=O | inactive | –
29 | 1000 nM | C=CCN[C@H]1[C@@H](OC)C[C@H](C)CC2=C(NC)C(=O)C=C(NC(=O)/C(C)=C/C=C\[C@H](OC)[C@@H](OC(N)=O)/C(C)=C/[C@@H]1C)C2=O | – | –
30 | 140 nM | CO[C@H]1/C=C\C=C(/C)C(=O)NC2=CC(=O)C(N3CCC3)=C(C[C@@H](C)C[C@H](OC)[C@H](OC(=O)NS(=O)(=O)NC(C)C)[C@@H](C)/C=C(\C)[C@@H]1OC(N)=O)C2=O | inactive | –
31 | > 3300 nM | C=CCNC1=C2C[C@@H](C)C[C@H](OC)[C@H](O)[C@@H](C)/C=C(\C)[C@H](OC(=O)CN)[C@@H](OC)/C=C\C=C(/C)C(=O)NC(=CC1=O)C2=O | – | –
32 | 800 nM | C=CCNC1=C2C[C@@H](C)C[C@H](OC)[C@H](OC(=O)NS(=O)(=O)N3CCC3)[C@@H](C)/C=C(\C)[C@H](OC(N)=O)[C@@H](OC)/C=C\C=C(/C)C(=O)NC(=CC1=O)C2=O | – | –
33 | 260 nM | C=CCNC1=C2C[C@@H](C)C[C@H](OC)[C@@H](F)[C@@H](C)/C=C(\C)[C@H](OC(N)=O)[C@@H](OC)/C=C\C=C(/C)C(=O)NC(=CC1=O)C2=O | – | 50%
34 | 50 nM | CO[C@H]1/C=C\C=C(/C)C(=O)NC2=CC(=O)C(N3CCC3)=C(C[C@@H](C)C[C@H](OC)[C@H](OC(N)=O)[C@@H](C)/C=C(\C)[C@@H]1OC(N)=O)C2=O | inactive | –
35 | 1700 nM | CO[C@H]1/C=C\C=C(/C)C(=O)NC2=CC(=O)C(N3CCC3)=C(C[C@@H](C)C[C@H](OC)[C@H](O)[C@@H](C)/C=C(\C)[C@@H]1/N=C(/N)S)C2=O | – | –
36 | 2600 nM | CO[C@H]1/C=C\C=C(/C)C(=O)NC2=CC(=O)C(N3CCC3)=C(C[C@@H](C)C[C@H](OC)[C@H](O)[C@@H](C)/C=C(\C)[C@@H]1NC(N)=O)C2=O | – | –
37 | 170 nM | CO[C@H]1/C=C\C=C(/C)C(=O)NC2=CC(=O)C(N3CCC3)=C(C[C@@H](C)C[C@H](OC)[C@@H](F)[C@@H](C)/C=C(\C)[C@@H]1OC(N)=O)C2=O | inactive | –
38 | 1000 nM | CO[C@H]1/C=C\C=C(/C)C(=O)NC2=CC(=O)C(N3CCC3)=C(C[C@@H](C)C[C@H](OC)[C@H](O)[C@@H](C)/C=C(\C)[C@@H]1OC(=O)C(=O)O)C2=O | – | –
39 | 1100 nM | CO[C@H]1C[C@H](C)CC2=C(N3CCC3)C(=O)C=C(NC(=O)/C(C)=C/C=C\[C@H](OC)[C@@H](OC(N)=O)/C(C)=C/[C@H](C)/C1=N/O)C2=O | inactive | –
40 | 190 nM | CO[C@H]1/C=C\C=C(/C)C(=O)NC2=CC(=O)C(N3CCC3)=C(C[C@@H](C)C[C@H](OC)[C@H](OC(=O)NS(=O)(=O)N3CCN(C)CC3)[C@@H](C)/C=C(\C)[C@@H]1OC(N)=O)C2=O | inactive | –
41 | 34 nM | CNC1=C2C[C@@H](C)C[C@H](OC)C(=O)[C@@H](C)/C=C(\C)[C@H](OC(N)=O)[C@@H](OC)/C=C\C=C(/C)C(=O)NC(=CC1=O)C2=O | inactive | –
42 | 34 nM | CO[C@H]1C[C@H](C)CC2=C(N3CCC3)C(=O)C=C(NC(=O)/C(C)=C/C=C\[C@H](OC)[C@@H](OC(N)=O)/C(C)=C/[C@H](C)C1=O)C2=O | inactive | –
43 | 220 nM | C=CCNC1=C2C[C@@H](C)C[C@H](OC)C(=O)[C@@H](C)/C=C(\C)[C@H](OC(N)=O)[C@@H](OC)/C=C\C=C(/C)C(=O)NC(=CC1=O)C2=O | – | –
44 | 1070 nM | C=CCNC1=C2C[C@@H](C)C[C@H](OC)[C@H](OC(=O)NS(=O)(=O)NC(C)C)[C@@H](C)/C=C(\C)[C@H](OC(N)=O)[C@@H](OC)/C=C\C=C(/C)C(=O)NC(=CC1=O)C2=O | – | –
45 | > 2500 nM | C=CCNC1=C2C[C@@H](C)C[C@H](OC)[C@H](OC(=O)NS(=O)(=O)N3CN(C)C3)[C@@H](C)/C=C(\C)[C@H](OC(N)=O)[C@@H](OC)/C=C\C=C(/C)C(=O)NC(=CC1=O)C2=O | – | –
46 | 850 nM | CNC1=C2C[C@@H](C)C[C@H](OC)[C@H](NCc3ccccc3)[C@@H](C)/C=C(\C)[C@H](OC(N)=O)[C@@H](OC)/C=C\C=C(/C)C(=O)NC(=CC1=O)C2=O | – | –

— ChEMBL document CHEMBL1128590, “erbB-2 oncogene inhibition by geldanamycin derivatives: synthesis, mechanism of action, and structure-activity relationships” (J Med Chem, 1995)
